Reference: ChEMBL document CHEMBL4007461, “Synthesis, Antiviral Potency, in Vitro ADMET, and X-ray Structure of Potent CD4 Mimics as Entry Inhibitors That Target the Phe43 Cavity of HIV-1 gp120” (J Med Chem, 2017)
pIC50: −log10 of the molar value. ≈ marks a conversion by molar mass, not a printed value.

Tests used:
[1] = test system: Human immunodeficiency virus 1; assay: microbe, parasite or virus in culture; settings: Human immunodeficiency virus 1, subtype C Du422, clone 1
[2] = test system: Vesicular stomatitis virus; assay: Antiviral activity against G-glycoprotein expressing VSV; type: functional
Summary of the method: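 VSV-G pseudovirus made in HEK293T cells from pVPack-VSV-G, MLV gag-pol pVPack-GP and pFB-luc plasmids. Virus was preincubated 30 min with graded compound concentrations, then added to U87-CD4-CXCR4 cells (1 x 10^4/well, plated overnight).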

[3] = test system: Human immunodeficiency virus 1; assay: microbe, parasite or virus in culture; settings: Human immunodeficiency virus 1, subtype C QB099.391 M.ENV.B1
[4] = test system: Human immunodeficiency virus 1; assay: microbe, parasite or virus in culture; settings: Human immunodeficiency virus 1, pCAAN5342 clone A2
[5] = test system: Human immunodeficiency virus 1; assay: microbe, parasite or virus in culture; settings: Human immunodeficiency virus 1, subtype A2/D QG393.60M.ENV.B8
[6] = test system: Human immunodeficiency virus 1; assay: Antiviral activity against ENV pseudotyped CCR5-tropic HIV1 subtype C 225925-2, clone 22; type: functional; settings: Human immunodeficiency virus 1, subtype C 225925-2, clone 22
Summary of the method: (§1)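 Env-pseudotyped viruses made by co-transfecting HEK293T cells with an Env-deleted pSG3 backbone (8 µg) and an Env-expression plasmid (8 µg). Supernatants were harvested 2 days after transfection, filtered, titered and stored at −80 °C. They were used for single-cycle infection, and IC50 was taken from percent inhibition.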

[7] = Metabolic stability in human liver microsomes assessed as compound remaining at 45 mins in presence of NADPH by LC-MS/MS analysis; type: ADME, microsome; settings: read-out: Stability
[8] = test system: Human immunodeficiency virus 1; assay: microbe, parasite or virus in culture; settings: Human immunodeficiency virus 1, subtype A QB726.70M.ENV.C4
[9] = test system: Human immunodeficiency virus 1; assay: microbe, parasite or virus in culture; settings: Human immunodeficiency virus 1, subtype A/G CRF02_AG clone 263
[10] = Unbound fraction in human plasma at 5 uM by LC-MS/MS based equilibrium dialysis; type: ADME, cell-free
[11] = test system: Human immunodeficiency virus 1; assay: Antiviral activity against ENV pseudotyped CCR5-tropic HIV1 subtype D QA013.70I.ENV.M12; type: functional; settings: Human immunodeficiency virus 1, subtype D QA013.70I.ENV.M12
Summary of the method: as §1

[12] = test system: Human immunodeficiency virus 1; assay: Antiviral activity against ENV pseudotyped CCR5-tropic HIV1 subtype D QD435.100M.ENV.E1; type: functional; settings: Human immunodeficiency virus 1, subtype D QD435.100M.ENV.E1
[13] = Inhibition of HIV1 HXB2 gp120-mediated cell to cell fusion using human MAGI-CCR5 cells as indicator cells and Env/Tat-expressing HL2/3 cells as effector cells preincubated with MAGI-CCR5 cells for 1 hr followed by HL2/3 cells addition by beta-galactosidase reporter gene assay; settings: Human immunodeficiency virus 1, HXB2
[14] = Apparent permeability from basolateral to apical side in human Caco2 cells at 10 uM at pH 7.4 by LC-MS/MS analysis; type: ADME, cell-based; settings: Caco-2, pH 7.4
Summary of the method: (§2)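 Caco-2 cells, passage 40-60, seeded on Transwell inserts at 1 x 10^5 cells/cm2 and grown 20 days in DMEM. Monolayers equilibrated 40 min in HBSS. Donor: compound at 10 µM final, 1% DMSO, in HBSS pH 7.4 with lucifer yellow as integrity marker. Sampled at 120 min, A-B and B-A, in duplicate, by LC-MS/MS. Papp = (dQ/dt)/(C0 × A); efflux ratio = Papp(B-A)/Papp(A-B).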

[15] = test system: Human immunodeficiency virus 1; assay: microbe, parasite or virus in culture; settings: Human immunodeficiency virus 1, subtype D/A BF535.W6M.ENV.A1
Cytochrome P450 2C19 = Cytochrome P450 2C19 (Homo sapiens, UniProt P33261); assay: Inhibition of CYP2C19 in human liver microsomes using mephenytoin as substrate after 60 mins in presence of NADPH by LC-MS/MS analysis; type: ADME
Cytochrome P450 2C19, sequence (P33261 whole entry): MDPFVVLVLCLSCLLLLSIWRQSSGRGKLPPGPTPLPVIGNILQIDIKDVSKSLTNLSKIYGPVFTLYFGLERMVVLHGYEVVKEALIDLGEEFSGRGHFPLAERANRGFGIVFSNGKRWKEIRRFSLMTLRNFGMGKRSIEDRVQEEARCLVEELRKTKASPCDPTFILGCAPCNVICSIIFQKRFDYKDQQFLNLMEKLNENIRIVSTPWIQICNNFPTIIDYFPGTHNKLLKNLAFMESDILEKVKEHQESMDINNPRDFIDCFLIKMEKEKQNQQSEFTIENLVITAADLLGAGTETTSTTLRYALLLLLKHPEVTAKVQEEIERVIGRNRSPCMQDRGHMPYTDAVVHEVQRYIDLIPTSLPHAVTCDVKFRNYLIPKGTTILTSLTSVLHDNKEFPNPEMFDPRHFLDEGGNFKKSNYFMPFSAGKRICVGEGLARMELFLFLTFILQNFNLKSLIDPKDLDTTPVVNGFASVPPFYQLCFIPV

[16] = test system: Human immunodeficiency virus 1; assay: Antiviral activity against ENV pseudotyped CCR5-tropic HIV1 p1054.TC4.1499; type: functional; settings: Human immunodeficiency virus 1, p1054.TC4.1499
[17] = test system: Human immunodeficiency virus 1; assay: Antiviral activity against ENV pseudotyped CCR5-tropic HIV1 subtype D QD435.100M.ENV.A4; type: functional; settings: Human immunodeficiency virus 1, subtype D QD435.100M.ENV.A4
Summary of the method: as §1

[18] = Apparent permeability from apical to basolateral side in human Caco2 cells at 10 uM at pH 7.4 by LC-MS/MS analysis; type: ADME, cell-based; settings: Caco-2, pH 7.4
Summary of the method: as §2

[19] = Cytotoxicity against human TZM-bl cells incubated for 3 days by XTT assay; type: cell-based; settings: TZM-bl cells
Summary of the method: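 TZM-bl cells, 1 x 10^4/well, cultured overnight at 37 °C. Compounds added at graded concentrations for three days.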

[20] = target: Voltage-gated inwardly rectifying potassium channel KCNH2 (Homo sapiens, UniProt Q12809); assay: Inhibition of human ERG expressed in CHO cells by patch clamp electrophysiology assay; type: cell-based
Voltage-gated inwardly rectifying potassium channel KCNH2, sequence (Q12809 whole entry): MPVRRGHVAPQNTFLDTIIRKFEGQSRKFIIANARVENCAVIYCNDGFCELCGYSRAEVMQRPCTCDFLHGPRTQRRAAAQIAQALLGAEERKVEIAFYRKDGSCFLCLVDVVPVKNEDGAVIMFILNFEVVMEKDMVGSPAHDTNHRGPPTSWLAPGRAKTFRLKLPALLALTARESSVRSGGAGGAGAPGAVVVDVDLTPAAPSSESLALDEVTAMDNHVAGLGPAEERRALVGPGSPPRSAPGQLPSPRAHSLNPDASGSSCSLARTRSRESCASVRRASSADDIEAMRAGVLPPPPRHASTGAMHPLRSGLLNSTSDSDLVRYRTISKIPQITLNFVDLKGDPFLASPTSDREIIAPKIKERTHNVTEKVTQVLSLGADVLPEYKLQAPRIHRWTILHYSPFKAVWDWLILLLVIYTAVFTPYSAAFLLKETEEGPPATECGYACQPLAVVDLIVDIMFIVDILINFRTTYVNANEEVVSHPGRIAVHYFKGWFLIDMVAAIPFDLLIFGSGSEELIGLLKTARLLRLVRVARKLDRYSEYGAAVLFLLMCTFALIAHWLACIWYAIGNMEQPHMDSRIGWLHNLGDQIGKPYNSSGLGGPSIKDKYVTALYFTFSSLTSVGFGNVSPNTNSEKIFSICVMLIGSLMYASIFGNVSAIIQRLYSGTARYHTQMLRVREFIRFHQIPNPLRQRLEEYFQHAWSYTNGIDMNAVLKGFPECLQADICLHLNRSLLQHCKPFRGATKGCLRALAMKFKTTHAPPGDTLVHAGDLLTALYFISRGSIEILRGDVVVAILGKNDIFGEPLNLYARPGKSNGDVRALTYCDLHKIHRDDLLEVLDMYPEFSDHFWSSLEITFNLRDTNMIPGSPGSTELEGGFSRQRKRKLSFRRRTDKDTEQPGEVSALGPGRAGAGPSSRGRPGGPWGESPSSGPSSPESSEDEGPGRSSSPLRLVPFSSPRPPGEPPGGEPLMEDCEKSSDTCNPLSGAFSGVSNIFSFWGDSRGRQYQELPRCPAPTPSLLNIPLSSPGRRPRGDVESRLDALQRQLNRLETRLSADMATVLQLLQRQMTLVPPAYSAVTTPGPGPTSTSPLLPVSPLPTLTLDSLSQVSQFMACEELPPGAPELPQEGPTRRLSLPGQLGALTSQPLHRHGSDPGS

[21] = Inhibition of CYP1A in human liver microsomes using ethoxyresorufin as substrate after 5 mins in presence of NADPH by LC-MS/MS analysis
Cytochrome P450 2D6 = Cytochrome P450 2D6 (Homo sapiens, UniProt P10635); assay: Inhibition of CYP2D6 in human liver microsomes using dextromethorphan as substrate after 5 mins in presence of NADPH by LC-MS/MS analysis; type: ADME
Cytochrome P450 2D6, sequence (P10635 whole entry): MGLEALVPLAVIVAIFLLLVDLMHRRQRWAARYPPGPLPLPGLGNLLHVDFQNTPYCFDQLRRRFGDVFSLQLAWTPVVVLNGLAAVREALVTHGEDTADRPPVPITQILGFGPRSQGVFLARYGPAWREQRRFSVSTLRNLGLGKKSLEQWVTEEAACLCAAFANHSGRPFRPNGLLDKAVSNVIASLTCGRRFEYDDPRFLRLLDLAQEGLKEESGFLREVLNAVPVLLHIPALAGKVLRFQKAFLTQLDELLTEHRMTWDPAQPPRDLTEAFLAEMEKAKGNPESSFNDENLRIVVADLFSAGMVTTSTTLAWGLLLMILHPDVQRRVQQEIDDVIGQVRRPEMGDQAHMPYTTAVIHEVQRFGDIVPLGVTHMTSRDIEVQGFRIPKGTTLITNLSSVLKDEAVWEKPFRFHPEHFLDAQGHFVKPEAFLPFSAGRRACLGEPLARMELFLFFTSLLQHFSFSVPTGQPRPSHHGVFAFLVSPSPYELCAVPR

[22] = test system: Human immunodeficiency virus 1; assay: microbe, parasite or virus in culture; settings: Human immunodeficiency virus 1, subtype A/G CRF02_AG clone 278
[23] = Inhibition of HIV1 reverse transcriptase by colorimetric assay; set-up: species or system Human immunodeficiency virus 1
Summary of the method: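 HIV-1 reverse transcriptase activity measured with a commercial colorimetric reverse transcriptase kit, following the maker's instructions.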

MT2 = assay: Cytotoxicity against human MT2 cells incubated for 4 days by XTT assay; type: cell-based; settings: mt2, 96 h, 96 h
Summary of the method: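 Run alongside the MT-2 multicycle infection assay. Compound at graded concentrations mixed with an equal volume of MT-2 cells (10^5 cells/ml). Medium replaced next day and culture continued four days.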

[24] = Aqueous solubility of the compound at 1 to 100 uM in PBS at pH 7.4 after 2 hrs by turbidimetric analysis; type: physicochemical
Summary of the method: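 DMSO stocks diluted 1:100 into phosphate-buffered saline pH 7.4, giving 1, 3, 10, 30 and 100 µM final in 1% DMSO. Seven replicate wells per concentration, incubated 2 h at 37 °C, absorbance read at 620 nm. Solubility taken as the concentration giving absorbance above the 1% DMSO vehicle.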

[25] = test system: Human immunodeficiency virus 1; assay: Antiviral activity against ENV pseudotyped CCR5-tropic HIV1 p9021_14.B2.4571; type: functional; settings: Human immunodeficiency virus 1, p9021_14.B2.4571
[26] = test system: Human immunodeficiency virus 1; assay: microbe, parasite or virus in culture; settings: Human immunodeficiency virus 1, AC10.0, clone 29
Cytochrome P450 3A4 = Cytochrome P450 3A4 (Homo sapiens, UniProt P08684); assay: Inhibition of CYP3A4 in human liver microsomes using midazolam as substrate after 5 mins in presence of NADPH by LC-MS/MS analysis; type: ADME
Cytochrome P450 3A4, sequence (P08684 whole entry): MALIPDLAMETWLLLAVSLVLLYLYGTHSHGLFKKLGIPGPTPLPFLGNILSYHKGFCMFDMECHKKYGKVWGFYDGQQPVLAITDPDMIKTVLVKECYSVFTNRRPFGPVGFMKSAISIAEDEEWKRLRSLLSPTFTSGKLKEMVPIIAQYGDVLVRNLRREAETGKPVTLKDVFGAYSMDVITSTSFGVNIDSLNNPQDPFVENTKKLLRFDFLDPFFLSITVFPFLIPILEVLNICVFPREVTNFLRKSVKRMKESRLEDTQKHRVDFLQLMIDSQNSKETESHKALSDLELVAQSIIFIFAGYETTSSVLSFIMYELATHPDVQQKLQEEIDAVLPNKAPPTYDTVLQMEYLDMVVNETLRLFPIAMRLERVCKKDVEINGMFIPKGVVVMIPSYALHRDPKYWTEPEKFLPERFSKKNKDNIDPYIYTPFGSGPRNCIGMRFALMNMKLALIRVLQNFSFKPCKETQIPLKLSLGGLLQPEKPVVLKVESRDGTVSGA

[27] = test system: Human immunodeficiency virus 1; assay: Antiviral activity against ENV pseudotyped CCR5-tropic HIV1 subtype C 25711-2, clone 4; type: functional; settings: Human immunodeficiency virus 1, subtype C 25711-2, clone 4
[28] = test system: Human immunodeficiency virus 1; assay: Antiviral activity against ENV pseudotyped CCR5-tropic HIV1 subtype C 6936-2, clone 21; type: functional; settings: Human immunodeficiency virus 1, subtype C 6936-2, clone 21
Summary of the method: as §1

Cytochrome P450 2C9 = Cytochrome P450 2C9 (Homo sapiens, UniProt P11712); assay: Inhibition of CYP2C9 in human liver microsomes using tolbutamide as substrate after 60 mins in presence of NADPH by LC-MS/MS analysis; type: ADME
Cytochrome P450 2C9, sequence (P11712 whole entry): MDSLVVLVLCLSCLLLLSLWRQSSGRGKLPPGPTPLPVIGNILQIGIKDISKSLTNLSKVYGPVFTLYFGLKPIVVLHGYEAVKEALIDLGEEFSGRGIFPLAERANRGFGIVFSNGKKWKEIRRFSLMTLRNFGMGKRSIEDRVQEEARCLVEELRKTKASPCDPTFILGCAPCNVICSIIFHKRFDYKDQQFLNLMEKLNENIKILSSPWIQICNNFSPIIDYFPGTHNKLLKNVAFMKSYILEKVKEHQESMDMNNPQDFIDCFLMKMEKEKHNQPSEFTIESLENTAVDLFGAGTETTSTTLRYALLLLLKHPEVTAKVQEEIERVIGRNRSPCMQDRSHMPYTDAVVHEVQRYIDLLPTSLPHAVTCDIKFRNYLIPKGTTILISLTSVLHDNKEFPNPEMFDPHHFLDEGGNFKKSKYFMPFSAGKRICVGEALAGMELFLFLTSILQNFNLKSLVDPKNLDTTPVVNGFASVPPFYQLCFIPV

[29] = Intrinsic clearance in human liver microsomes assessed per mg protein in presence of NADPH by LC-MS/MS analysis; type: ADME, microsome; settings: read-out: CLH
[30] = test system: Human immunodeficiency virus 1; assay: Antiviral activity against HIV1 HXB2 pseudovirus infected in human TZM-bl cells assessed as inhibition of viral entry treated 4 hrs post infection measured after 48 hrs by luciferase reporter gene assay; type: functional

## NCC(NC(=O)c1ccc(-c2cc(F)c(Cl)c(F)c2)[nH]1)c1ncc(CO)s1 (stereo in doubt)
[1]
  pIC50: 6.49
[2]
  pIC50: 4.59
[3]
  pIC50: 6.29
[4]
  pIC50: 6.22
[5]
  pIC50: 6.57
[6]
  pIC50: 6.48
[7]
  remaining at […]: 97.4%
[8]
  pIC50: 6.29
[9]
  pIC50: 6.22
[10]
  fraction unbound at 5 µM: 0.1
[11]
  pIC50: 6.30
[12]
  pIC50: 6.30
[13]
  pIC50: 4.88
[14]
  Papp B→A at 10 µM: 17.2 ×10⁻⁶ cm/s
[15]
  pIC50: 6.03
Cytochrome P450 2C19
  pIC50: < 4.60
[16]
  pIC50: 6.19
[17]
  pIC50: 6.49
[18]
  Papp A→B at 10 µM: 1.17 ×10⁻⁶ cm/s
[19]
  CC50 at 72 h: 39500 nM
[20]
  IC50: 14100 nM
[21]
  pIC50: < 4.60
Cytochrome P450 2D6
  pIC50: < 4.60
[22]
  pIC50: 6.30
[23]
  pIC50: 5.08
MT2
  CC50: 37000 nM
[24]
  solubility kinetic at 2 h: 65 µM (≈ 26.8 µg/mL)
[25]
  pIC50: 6.51
[26]
  pIC50: 6.30
Cytochrome P450 3A4
  pIC50: < 4.60
[27]
  pIC50: 6.28
[28]
  pIC50: 6.51
Cytochrome P450 2C9
  pIC50: < 4.60
[29]
  microsomal CLint: < 10 µL/min/mg

## Cc1cn([C@H]2C[C@H](N=[N+]=[N-])[C@@H](CO)O2)c(=O)[nH]c1=O [ZIDOVUDINE]
[30]
  inhibition (INH): 50%
